The test system of data set [1] is Zone of skin. Kind of data set: Drug metabolism in Sprague-Dawley rat skin treated with (R)-Sulindac at 2 mg, ip after 0.5 to 4 hrs by HPLC analysis. The following applies: in vivo.
Data set [2] has as its system Liver. Kind of data set: Drug metabolism in Sprague-Dawley rat liver treated with (R)-Sulindac at 2 mg, ip after 0.5 to 4 hrs by HPLC analysis. The following applies: in vivo.
A short description of data set [3]: Retention time in rat plasma measured after 4 hrs ip injection of sulindac. In kind it is physicochemical, organism-based. The note with it: in vivo.
Data set [4] deals with Zone of skin. Briefly: Drug metabolism in Sprague-Dawley rat skin treated with (S)-Sulindac at 2 mg, ip after 0.5 to 4 hrs by HPLC analysis. The following applies: in vivo.
Data set [5] has as its system Brain. Kind of data set: Drug metabolism in Sprague-Dawley rat brain treated with (R)-Sulindac at 2 mg, ip after 0.5 to 4 hrs by HPLC analysis. The following applies: in vivo.
For data set [6], the system named is Plasma. Briefly: Drug metabolism in Sprague-Dawley rat plasma treated with (R)-Sulindac at 2 mg, ip after 0.5 to 4 hrs by HPLC analysis. The following applies: in vivo.
Data set [7] relates to Liver. Briefly: Drug metabolism in Sprague-Dawley rat liver treated with (S)-Sulindac at 2 mg, ip after 0.5 to 4 hrs by HPLC analysis. The following applies: in vivo.
Data set [8] deals with Plasma. Kind of data set: Drug metabolism in Sprague-Dawley rat plasma treated with (S)-Sulindac at 2 mg, ip after 0.5 to 4 hrs by HPLC analysis. The note with it: in vivo.
The subject of data set [9] is Brain. Kind of data set: Drug metabolism in Sprague-Dawley rat brain treated with (S)-Sulindac at 2 mg, ip after 0.5 to 4 hrs by HPLC analysis. The note with it: in vivo.
A further data set concerns Liver microsome. Kind of data set: Drug metabolism in rat liver microsomes at 200 µM after 60 mins by HPLC analysis in presence of NADPH. The following applies: 1 h.
Another data set addresses Cytochrome P450 2C19 (Homo sapiens, UniProt P33261). Kind of data set: Drug metabolism assessed as human recombinant CYP2C19-mediated sulindac sulfone formation measured per pmol of protein at 200 uM after 90 mins by HPLC analysis. The following applies: recombinant enzyme, 1.5 h. It is filed as ADME. In short, it runs like this: (§1)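 Recombinant rat or human P450 Supersomes (some with cytochrome b5, variable reductase) incubated with (R)-sulindac at 500 μM or (S)-sulindac at 200 μM plus NADPH-regenerating system in 100 mM potassium phosphate pH 7.4 at 37°C, linear up to 90 min; acetonitrile stop; sulfone by C18 HPLC at 330 nm; ≥3 runs; pmol/pmol enzyme/h, mean ± S.E.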

A further data set has as its system MRC5. Kind of data set: Cytoprotective activity in TBHP-induced human MRC5 cells at 500 uM incubated for 48 hrs prior to TBHP-challenge measured after 2 hrs. It is filed as functional, cell-based. In short, it runs like this: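 Normal lung cells preincubated 48 h with 500 μM (R)- or (S)-sulindac or no drug, then challenged with TBHP; viability expressed as percent of cells not exposed to TBHP; mean and S.E. of five repeats; p < 0.05 versus no-drug controls.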

For a further data set, the target named is Cytochrome P450 2D6 (Homo sapiens, UniProt P10635). Kind of data set: Drug metabolism assessed as human recombinant CYP2D6-mediated sulindac sulfone formation measured per pmol of protein at 200 uM after 90 mins by HPLC analysis. In kind it is ADME. The note with it: recombinant enzyme, 1.5 h. In short, it runs like this:
as §1

A further data set concerns A549. Kind of data set: Potentiation of TBHP-induced cytotoxicity in human A549 cells at 500 uM incubated for 48 hrs prior to TBHP-challenge measured after 2 hrs. It is filed as functional, cell-based.
The target of a further data set is Cytochrome P450 2B1 (Rattus norvegicus, UniProt P00176). Briefly: Drug metabolism assessed as rat recombinant CYP2B1-mediated sulindac sulfone formation measured per pmol of protein at 200 uM after 90 mins by HPLC analysis. In kind it is ADME. The note with it: recombinant enzyme, 1.5 h. In a few lines: as §1
In the next data set the target is Cytochrome P450 2C9 (Homo sapiens, UniProt P11712). Kind of data set: Drug metabolism assessed as human recombinant CYP2C9-mediated sulindac sulfone formation measured per pmol of protein at 200 uM after 90 mins by HPLC analysis. The following applies: recombinant enzyme, 1.5 h. It is filed as ADME. In a few lines:
as §1

The target in the next data set is Cytochrome P450 3A4 (Homo sapiens, UniProt P08684). Kind of data set: Drug metabolism assessed as human recombinant CYP3A4-mediated sulindac sulfone formation measured per pmol of protein at 200 uM after 90 mins by HPLC analysis. In kind it is ADME. The note with it: recombinant enzyme, 1.5 h. In a few lines:
as §1

A further data set addresses Cytochrome P450 3A2 (Rattus norvegicus, UniProt P05183). Kind of data set: Drug metabolism assessed as rat recombinant CYP3A2-mediated sulindac sulfone formation measured per pmol of protein at 200 uM after 90 mins by HPLC analysis. In kind it is ADME. The note with it: recombinant enzyme, 1.5 h. In a few lines:
as §1

The target of another data set is Cytochrome P450 1A1 (Rattus norvegicus, UniProt P00185). Kind of data set: Drug metabolism assessed as rat recombinant CYP1A1-mediated sulindac sulfone formation measured per pmol of protein at 200 uM after 90 mins by HPLC analysis. It is filed as ADME. The note with it: recombinant enzyme, 1.5 h. In short, it runs like this:
as §1

The next data set has as its target Cytochrome P450 1B1 (Homo sapiens, UniProt Q16678). Briefly: Drug metabolism assessed as human recombinant CYP1B1-mediated sulindac sulfone formation measured per pmol of protein at 200 uM after 90 mins by HPLC analysis. It is filed as ADME. The following applies: recombinant enzyme, 1.5 h. In short, it runs like this: as §1
Data set [10] deals with Cytochrome P450 1A2 (Homo sapiens, UniProt P05177). Kind of data set: Drug metabolism assessed as human recombinant CYP1A2-mediated sulindac sulfone formation measured per pmol of protein at 200 uM after 90 mins by HPLC analysis. The following applies: recombinant enzyme, 1.5 h. In kind it is ADME. In a few lines:
as §1

The target in data set [11] is Cytochrome P450 1A2 (Rattus norvegicus, UniProt P04799). Kind of data set: Drug metabolism assessed as rat recombinant CYP1A2-mediated sulindac sulfone formation measured per pmol of protein at 200 uM after 90 mins by HPLC analysis. In kind it is ADME. The following applies: recombinant enzyme, 1.5 h. In short, it runs like this: as §1
Cytochrome P450 1A2 (Rattus norvegicus, UniProt P04799), sequence (P04799 whole entry): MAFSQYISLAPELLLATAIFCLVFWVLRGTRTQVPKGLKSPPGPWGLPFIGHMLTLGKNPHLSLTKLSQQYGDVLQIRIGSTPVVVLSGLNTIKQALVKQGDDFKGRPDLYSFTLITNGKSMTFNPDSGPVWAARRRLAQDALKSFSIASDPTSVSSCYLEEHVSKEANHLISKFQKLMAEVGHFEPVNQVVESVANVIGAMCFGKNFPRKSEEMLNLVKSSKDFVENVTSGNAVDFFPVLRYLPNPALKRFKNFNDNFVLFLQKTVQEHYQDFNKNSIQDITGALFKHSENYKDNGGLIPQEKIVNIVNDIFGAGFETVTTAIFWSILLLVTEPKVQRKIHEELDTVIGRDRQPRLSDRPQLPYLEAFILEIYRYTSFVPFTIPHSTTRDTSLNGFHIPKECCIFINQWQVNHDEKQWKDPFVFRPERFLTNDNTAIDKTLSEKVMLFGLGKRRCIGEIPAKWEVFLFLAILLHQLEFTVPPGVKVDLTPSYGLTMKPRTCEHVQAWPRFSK
A further data set concerns the target Cytochrome P450 2C8 (Homo sapiens, UniProt P10632). Kind of data set: Drug metabolism assessed as human recombinant CYP2C8-mediated sulindac sulfone formation measured per pmol of protein at 200 uM after 90 mins by HPLC analysis. It is filed as ADME. The following applies: recombinant enzyme, 1.5 h. In short, it runs like this:
as §1

Data set [12] concerns the target Mitochondrial peptide methionine sulfoxide reductase (Rattus norvegicus, UniProt Q923M1). Kind of data set: Drug metabolism in rat liver S100 fraction assessed as MSRA-mediated reduced product formation measured per mg of protein at 200 uM by HPLC analysis. It is filed as ADME, tissue-based.

Calls of active or inactive are those of the source. No cut-off for these calls is given here.

Cytochrome P450 3A4, sequence (P08684 whole entry): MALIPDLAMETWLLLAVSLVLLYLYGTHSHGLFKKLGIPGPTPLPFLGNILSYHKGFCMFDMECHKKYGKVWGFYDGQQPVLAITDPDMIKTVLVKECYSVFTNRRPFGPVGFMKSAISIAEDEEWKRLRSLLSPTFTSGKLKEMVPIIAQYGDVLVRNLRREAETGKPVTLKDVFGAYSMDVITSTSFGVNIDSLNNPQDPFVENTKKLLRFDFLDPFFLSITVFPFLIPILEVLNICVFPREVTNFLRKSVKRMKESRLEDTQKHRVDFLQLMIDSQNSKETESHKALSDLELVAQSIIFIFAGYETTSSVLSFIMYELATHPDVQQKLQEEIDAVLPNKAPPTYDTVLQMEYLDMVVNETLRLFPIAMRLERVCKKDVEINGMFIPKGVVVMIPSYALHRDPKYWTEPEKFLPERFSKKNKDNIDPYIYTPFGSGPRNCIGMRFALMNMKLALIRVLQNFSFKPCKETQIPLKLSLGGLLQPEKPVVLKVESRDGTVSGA
Cytochrome P450 2C9, sequence (P11712 whole entry): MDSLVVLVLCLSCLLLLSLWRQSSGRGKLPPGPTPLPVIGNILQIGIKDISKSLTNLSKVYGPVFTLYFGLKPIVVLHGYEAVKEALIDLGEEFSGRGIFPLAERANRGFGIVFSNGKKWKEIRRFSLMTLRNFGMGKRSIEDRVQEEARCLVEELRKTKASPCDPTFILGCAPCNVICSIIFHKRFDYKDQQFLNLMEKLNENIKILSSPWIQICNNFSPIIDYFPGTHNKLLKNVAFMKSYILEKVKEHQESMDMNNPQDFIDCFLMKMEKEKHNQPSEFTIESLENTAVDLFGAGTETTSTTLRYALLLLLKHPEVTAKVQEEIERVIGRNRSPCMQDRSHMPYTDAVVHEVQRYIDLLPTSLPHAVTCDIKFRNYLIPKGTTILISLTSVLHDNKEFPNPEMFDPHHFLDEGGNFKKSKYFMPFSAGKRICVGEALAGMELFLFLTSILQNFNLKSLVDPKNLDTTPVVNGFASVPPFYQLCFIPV
Cytochrome P450 1A2 (Homo sapiens, UniProt P05177), sequence (P05177 whole entry): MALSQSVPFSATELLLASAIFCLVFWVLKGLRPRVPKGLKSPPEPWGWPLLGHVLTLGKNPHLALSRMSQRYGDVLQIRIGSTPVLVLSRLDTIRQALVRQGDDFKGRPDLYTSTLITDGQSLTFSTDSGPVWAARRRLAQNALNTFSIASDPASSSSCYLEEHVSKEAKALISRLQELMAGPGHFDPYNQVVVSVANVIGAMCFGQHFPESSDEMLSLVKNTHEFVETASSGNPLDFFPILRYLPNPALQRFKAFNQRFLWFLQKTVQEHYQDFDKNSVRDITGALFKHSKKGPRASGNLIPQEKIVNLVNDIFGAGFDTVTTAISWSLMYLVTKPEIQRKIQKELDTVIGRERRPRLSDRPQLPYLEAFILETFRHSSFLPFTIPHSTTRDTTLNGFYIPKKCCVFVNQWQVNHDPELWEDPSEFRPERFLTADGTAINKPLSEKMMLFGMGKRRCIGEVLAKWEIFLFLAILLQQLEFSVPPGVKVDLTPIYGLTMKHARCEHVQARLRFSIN
Cytochrome P450 2C8, sequence (P10632 whole entry): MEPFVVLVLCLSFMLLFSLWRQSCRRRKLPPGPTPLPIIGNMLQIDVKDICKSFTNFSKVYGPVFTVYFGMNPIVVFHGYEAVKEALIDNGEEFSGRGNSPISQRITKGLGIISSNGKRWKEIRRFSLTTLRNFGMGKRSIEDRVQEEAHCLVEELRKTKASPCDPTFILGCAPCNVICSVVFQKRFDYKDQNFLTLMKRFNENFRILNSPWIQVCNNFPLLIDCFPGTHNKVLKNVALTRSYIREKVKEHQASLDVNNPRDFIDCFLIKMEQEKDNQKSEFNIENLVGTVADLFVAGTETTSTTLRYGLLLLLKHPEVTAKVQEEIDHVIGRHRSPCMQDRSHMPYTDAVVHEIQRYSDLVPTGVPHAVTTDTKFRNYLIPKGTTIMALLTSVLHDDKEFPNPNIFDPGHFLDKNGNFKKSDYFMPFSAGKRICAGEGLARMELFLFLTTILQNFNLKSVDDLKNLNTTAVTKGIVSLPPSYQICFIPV
Cytochrome P450 1B1, sequence (Q16678 whole entry): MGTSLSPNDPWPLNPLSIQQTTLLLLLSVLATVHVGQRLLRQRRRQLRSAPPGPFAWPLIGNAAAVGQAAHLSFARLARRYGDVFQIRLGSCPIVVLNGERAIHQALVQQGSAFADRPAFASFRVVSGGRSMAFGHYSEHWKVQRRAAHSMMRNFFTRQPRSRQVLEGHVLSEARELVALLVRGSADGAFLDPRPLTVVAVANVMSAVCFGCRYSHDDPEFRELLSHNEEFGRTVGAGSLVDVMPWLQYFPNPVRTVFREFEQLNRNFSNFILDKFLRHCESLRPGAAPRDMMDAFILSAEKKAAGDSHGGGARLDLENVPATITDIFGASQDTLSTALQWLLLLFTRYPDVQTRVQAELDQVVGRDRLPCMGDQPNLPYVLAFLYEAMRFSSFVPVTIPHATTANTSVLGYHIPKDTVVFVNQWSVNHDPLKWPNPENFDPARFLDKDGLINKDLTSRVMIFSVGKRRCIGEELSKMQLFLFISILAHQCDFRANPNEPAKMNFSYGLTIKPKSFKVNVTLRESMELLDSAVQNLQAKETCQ
Cytochrome P450 2C19, sequence (P33261 whole entry): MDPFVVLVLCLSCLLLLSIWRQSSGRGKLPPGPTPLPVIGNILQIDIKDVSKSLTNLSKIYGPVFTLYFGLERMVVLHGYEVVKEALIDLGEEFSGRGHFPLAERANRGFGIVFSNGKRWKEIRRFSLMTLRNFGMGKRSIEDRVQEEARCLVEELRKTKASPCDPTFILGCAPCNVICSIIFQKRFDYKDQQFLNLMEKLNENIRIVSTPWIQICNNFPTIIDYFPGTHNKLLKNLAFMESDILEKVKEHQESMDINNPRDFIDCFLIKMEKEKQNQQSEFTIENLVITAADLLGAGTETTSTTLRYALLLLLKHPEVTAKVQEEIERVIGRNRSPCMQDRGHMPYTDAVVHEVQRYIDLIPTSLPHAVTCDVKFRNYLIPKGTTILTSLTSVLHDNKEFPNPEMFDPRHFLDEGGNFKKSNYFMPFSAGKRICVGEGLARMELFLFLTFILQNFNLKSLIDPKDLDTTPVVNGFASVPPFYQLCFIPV
Mitochondrial peptide methionine sulfoxide reductase, sequence (Q923M1 whole entry): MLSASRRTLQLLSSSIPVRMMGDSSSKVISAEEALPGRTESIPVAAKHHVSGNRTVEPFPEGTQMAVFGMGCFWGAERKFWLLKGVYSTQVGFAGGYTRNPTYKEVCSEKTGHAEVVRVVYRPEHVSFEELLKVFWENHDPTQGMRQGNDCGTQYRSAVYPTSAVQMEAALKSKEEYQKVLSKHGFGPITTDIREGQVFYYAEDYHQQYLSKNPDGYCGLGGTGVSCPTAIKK
Cytochrome P450 3A2, sequence (P05183 whole entry): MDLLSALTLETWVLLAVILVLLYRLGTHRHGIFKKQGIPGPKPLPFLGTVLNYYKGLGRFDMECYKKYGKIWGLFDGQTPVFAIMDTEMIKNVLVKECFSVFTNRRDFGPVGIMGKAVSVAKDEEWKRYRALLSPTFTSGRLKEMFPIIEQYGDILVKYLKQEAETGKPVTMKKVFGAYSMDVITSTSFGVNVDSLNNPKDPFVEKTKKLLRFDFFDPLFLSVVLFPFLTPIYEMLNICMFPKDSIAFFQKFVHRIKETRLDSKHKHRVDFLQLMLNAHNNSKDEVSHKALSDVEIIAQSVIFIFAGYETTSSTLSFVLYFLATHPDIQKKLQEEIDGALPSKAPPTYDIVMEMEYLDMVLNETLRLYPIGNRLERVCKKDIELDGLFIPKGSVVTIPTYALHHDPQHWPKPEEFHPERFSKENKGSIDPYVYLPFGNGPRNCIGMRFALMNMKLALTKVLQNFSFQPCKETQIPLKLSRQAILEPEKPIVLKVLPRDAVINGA
Cytochrome P450 2D6, sequence (P10635 whole entry): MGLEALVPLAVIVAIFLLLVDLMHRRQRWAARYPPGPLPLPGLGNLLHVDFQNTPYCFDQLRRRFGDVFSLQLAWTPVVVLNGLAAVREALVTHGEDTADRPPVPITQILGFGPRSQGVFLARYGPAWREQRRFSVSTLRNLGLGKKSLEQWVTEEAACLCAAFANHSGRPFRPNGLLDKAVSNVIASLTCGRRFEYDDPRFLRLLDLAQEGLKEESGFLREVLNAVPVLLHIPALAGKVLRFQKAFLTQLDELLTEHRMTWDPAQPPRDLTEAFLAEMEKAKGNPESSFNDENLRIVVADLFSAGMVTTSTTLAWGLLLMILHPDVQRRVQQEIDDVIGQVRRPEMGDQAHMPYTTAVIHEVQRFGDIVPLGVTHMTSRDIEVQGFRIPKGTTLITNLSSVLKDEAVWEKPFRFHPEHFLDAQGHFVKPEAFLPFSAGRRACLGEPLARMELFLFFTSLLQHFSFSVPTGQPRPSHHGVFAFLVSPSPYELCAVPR

As for `CSc1ccc(/C=C2/C(C)=C(CC(=O)O)c3cc(F)ccc32)cc1` [SULINDAC SULFIDE], the Drug metabolism entry with Zone of skin [1], in the data set with Liver [2], in the data set on Zone of skin [4], with Brain [5], in the data set with Plasma [6] and with Liver [7] was “metabolite_detected” in each case. Besides, the Drug metabolism result with Plasma [8] and in the data set on Brain [9] was “metabolite_detected” throughout. Besides, the Retention_time in data set [3] stood at 7.1 min.

As for `CC1=C(CC(=O)O)c2cc(F)ccc2/C1=C\c1ccc(S(C)(=O)=O)cc1` [EXISULIND], the Drug metabolism result in the data set on Liver microsome, with Zone of skin [1], with Liver [2], in the data set with Zone of skin [4], in the data set on Brain [5] and with Plasma [6] was “metabolite_detected” each time. The Drug metabolism result in the data set with Liver [7], with Plasma [8] and in the data set on Brain [9] was “metabolite_detected” throughout. The compound further gave a Retention_time in data set [3] of 1.5 min.

Regarding `CC1=C(CC(=O)O)c2cc(F)ccc2/C1=C\c1ccc([S@+](C)[O-])cc1`, the Drug metabolism entry is “metabolite_not_detected” at Cytochrome P450 2C19; “metabolite_not_detected” at Cytochrome P450 2D6; “metabolite_not_detected” at Cytochrome P450 2B1; “metabolite_not_detected” at Cytochrome P450 2C9; 29 pmol/h on Cytochrome P450 3A4; “metabolite_not_detected” on Cytochrome P450 3A2. Further, the Drug metabolism at Cytochrome P450 1A1 is 22 pmol/h; on Cytochrome P450 1B1 it was 0 pmol/h; at Cytochrome P450 1A2 [10] it was 34 pmol/h; on Cytochrome P450 1A2 [11] it was 24 pmol/h; at Cytochrome P450 2C8 it was “metabolite_not_detected”; in data set [12], “metabolite_detected”. For the same compound, the result in the data set with MRC5 and in the data set on A549 was Active.
